Screening results as filed in PubChem BioAssay.
Most compounds without a hit are left out; they make up all but 2% or so of the library.
HIF activator = HIF pathway transcriptional activation | U2OS HRE-luciferase reporter, luminescence; normalized: DMSO 0%, desferrioxamine 100% | activation, % at 7.5 µM (by protocol) | 300,000 tested, 0.32% active | AID 1910;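 active means mean activation of at least 10% of the iron chelator positive control signal, with at least half of replicates also reaching 10%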
ARNT-TACC3 inh = disruptors of human ARNT/TACC3 interaction; 390,000 tested, 0.66% active; inhibition, % at 9.99 µM; AlphaScreen His-ARNT PAS-B/GST-TACC3 binding, luminescence; TACC3 fragment carries E629A point mutation;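 active means mean inhibition of replicates at least 50% and at least half of replicates each reaching 50%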
T cruzi inh = T. cruzi replication inhibition; T. cruzi beta-gal in NIH3T3, luminescence, 90 h; inhibition, % (no concentration beside the values); 300,000 tested, 1.4% active; AID 1885;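 active means mean inhibition across valid replicates above about 55%, limit read from the data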;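 further: signal also drops with host cell toxicity which is not excluded here; higher percent means less beta-gal luminescence so fewer parasites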
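compound dosing = single 50 nL compound addition per well in DMSO | material = NIH/3T3 host cells with β-galactosidase reporter T. cruzi | input = 5,000 host fibroblasts per well | timing = ≥90 h infection period, 3 h prior cell attachment | read-out basis = percent inhibition of parasite-derived β-gal signal | detection = GalScreen β-gal luminescence, detergent lysis, 60 min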
AI-2 QS mod = modulators of Vibrio harveyi AI-2 quorum sensing system. 300,000 tested, 0.4% active. AID 2094. activity change, % at 7.5 µM. Vibrio harveyi JMH597 AI-2 luminescence/OD600 ratio, 9 h; active compounds read low; strain lacks LuxN and CqsS sensors; 0 = neutral-control median; in the data active means activity change below about -75%, passing the limit was not always enough;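 further: luminescence divided by OD600 gain over 9 h not by final OD600 alone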
Large screens that a line does not name were inactive.

O=[N+]([O-])c1ccc(C2CCCC/C2=N/OCc2ccc(F)cc2)c([N+](=O)[O-])c1 (centres undefined)	T cruzi inh 61
Nc1nc(CN2CCN(C(c3ccccc3)c3ccccc3)CC2)nc(Nc2ccccc2)n1	none
C[C@H](O)C#Cc1cnc2c(c1)C(=O)N([C@H](C)CO)C[C@@H](C)[C@H](CN(C)C(=O)Nc1ccc(F)cc1)O2	none (no result: HIF activator, T cruzi inh, AI-2 QS mod)
CCOC(=O)N1CCC(=NNC(=O)c2cc3ccccc3cc2O)CC1	none
CC(C)c1ccc2oc(=O)cc(CN3CCOCC3)c2c1	HIF activator 40
N#C/C(=C\c1c(F)cccc1Cl)c1nn(-c2ccccc2)c(-n2cccc2)c1C#N	none
Cc1nn(C)cc1NC(=O)C[C@@H]1CC[C@@H]2[C@@H](COc3ccc(NC(=O)Nc4cccc(Cl)c4)cc3C(=O)N2C)O1	none (no result: HIF activator, T cruzi inh, AI-2 QS mod)
C[C@@H]1CN([C@@H](C)CO)C(=O)c2cc(-c3cncnc3)cnc2O[C@@H]1CN(C)C(=O)CN1CCOCC1	none (no result: HIF activator, T cruzi inh, AI-2 QS mod)
O=C(N[C@@H]1CC[C@@H](CCNS(=O)(=O)c2ccc(F)cc2)O[C@H]1CO)C1CCC1	none (no result: HIF activator, T cruzi inh, AI-2 QS mod)
C[C@H]1CCCCO[C@H](CN(C)Cc2ccc(Cl)c(Cl)c2)[C@@H](C)CN([C@@H](C)CO)C(=O)c2cc(NC(=O)Nc3cccc4ccccc34)ccc2O1	none (no result: HIF activator, T cruzi inh, AI-2 QS mod)
Cc1nc2ccccn2c1C(=O)NNC(=S)Nc1ccc(Cl)cc1	none
C[C@@H]1CCCCO[C@H](CN(C)CC2CC2)[C@H](C)CN([C@H](C)CO)C(=O)c2cc(NC(=O)c3ccncc3)ccc2O1	none (no result: HIF activator, T cruzi inh, AI-2 QS mod)
COc1cccc(CN(Cc2ccco2)C(c2ccc(F)cc2)c2nnnn2C(C)(C)C)c1 (centres undefined)	none
CC12CC(NC(=O)N1c1cccc(C(=O)Nc3ncn[nH]3)c1)c1ccccc1O2 (centres undefined)	ARNT-TACC3 inh 21
CC1CC1C(=O)Nc1nc(-c2ccccn2)cs1 (centres undefined)	ARNT-TACC3 inh 61.7
O=C(COc1ccccc1)N1CCN(c2nnc(-c3ccccc3)c3ccccc23)CC1	T cruzi inh 55
C[C@@H]1CN([C@H](C)CO)C(=O)c2cc(-c3ccccc3)cnc2O[C@H]1CN(C)Cc1ccc(C(=O)O)cc1	none (no result: HIF activator, T cruzi inh, AI-2 QS mod)
C=CCN(C(=O)CSC1=NC(=O)CN1C(C)=O)c1nc(C)c(-c2ccccc2)s1	T cruzi inh 70
O=[N+]([O-])c1ccccc1/C=N/N1CCN(c2ccncc2S(=O)(=O)N2CCCCC2)CC1	T cruzi inh 76
CC(=O)Nc1ccc2nc(NC(=O)c3cccs3)sc2c1	none
Cc1ccc(C)c(S(=O)(=O)NCc2ccc(C(=O)N3CCC(Cc4ccccc4)CC3)cc2)c1	T cruzi inh 64
COC(=O)C1CCN(CC(=O)Nc2cc(Cl)ccc2OC)CC1	T cruzi inh 55 (no result: ARNT-TACC3 inh)
Cc1ccc(-c2c[n+](CC(=O)c3ccc(Br)cc3)c3n2CCCCC3)cc1	T cruzi inh 74
Cc1ccc(Nc2ncccc2C(=O)O)cc1C	AI-2 QS mod -79
CC(C)CCNC(=O)CNC(=S)N(Cc1ccccc1)Cc1cccnc1	T cruzi inh 61
CN(c1ccccc1)P(=O)(N(C)c1ccccc1)N(C)c1ccccc1	T cruzi inh 66
Cc1cc(=O)[nH]c(N/N=C/c2ccc(Br)s2)n1	ARNT-TACC3 inh 61
CCOC(=O)c1c(NC(=O)Cc2ccccc2)sc2c1CC(C)(C)NC2(C)C	none
CO[C@H]1CN(C)C(=O)c2ccc(NC(=O)C3CCCC3)cc2OC[C@@H](C)N(C)C[C@H]1C	none (no result: HIF activator, T cruzi inh, AI-2 QS mod)
O=C(NCCc1ccccc1)c1cc(-c2ccco2)on1	HIF activator 23
C[C@@H]1CN([C@H](C)CO)C(=O)Cc2cc(NC(=O)Cn3cnnn3)ccc2O[C@@H]1CN(C)Cc1ccccc1	none (no result: HIF activator, T cruzi inh, AI-2 QS mod)
Cc1cc(OCCOCCN2CCCC2)ccc1C(C)C	T cruzi inh 57
O=C(/C=C/c1ccccc1)NC(=S)NNC(=O)c1cnccn1	ARNT-TACC3 inh 60
CCN1CCN(CCCNC(=O)c2ccc(/C=C3/Sc4ccccc4N(Cc4ccccc4F)C3=O)cc2)CC1	T cruzi inh 57
C[C@H]1CN([C@@H](C)CO)C(=O)Cc2cc(NS(=O)(=O)c3ccccc3)ccc2O[C@H]1CN(C)S(=O)(=O)c1ccc(Cl)cc1	none (no result: HIF activator, T cruzi inh, AI-2 QS mod)
C[C@@H]1CCCCO[C@H](CN(C)S(=O)(=O)c2cn(C)cn2)[C@@H](C)CN([C@@H](C)CO)C(=O)c2cc(NC(=O)C3CCCCC3)ccc2O1	none (no result: HIF activator, T cruzi inh, AI-2 QS mod)
C[C@H](CO)N1C[C@H](C)[C@@H](CN(C)C(=O)Nc2cccc3ccccc23)Oc2ccc(NS(C)(=O)=O)cc2C1=O	none (no result: HIF activator, T cruzi inh, AI-2 QS mod)
CN1CCC(OC(=O)c2ccccc2)CC1	T cruzi inh 60
COc1ccc(OCC(=O)N2CCN(c3nnc(-c4ccc(C)cc4)c4ccccc34)CC2)cc1	none
CN(CC(=O)Nc1ccc(S(=O)(=O)N2CCCC2)cc1)Cc1c(F)cccc1Cl	none
Cc1ccccc1NC(=S)N(CCN(C)C)C(C)c1ccccn1 (centres undefined)	none
